Our source for the MIC and Ratio values is ChEMBL document CHEMBL4257553, “Novel organophosphorus aminopyrimidines as unique structural DNA-targeting membrane active inhibitors towards drug-resistant methicillin-resistant Staphylococcus aureus” (Medchemcomm, 2018).

Converted amounts (≈) assume the structure as drawn.

What all share (format): functional
In assay [1] the test system is Staphylococcus aureus. Put plainly: Antibacterial activity against Staphylococcus aureus ATCC 25923 after 24 hrs by microbroth dilution method. Conditions: ATCC 25923, 24 h. An outline of the steps:
(§1)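 Tested by CLSI-standard broth microdilution against a panel of eleven bacterial strains, Gram-positive and Gram-negative, including MRSA.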

The next assay deals with Enterococcus faecalis. Put plainly: Antibacterial activity against Enterococcus faecalis after 24 hrs by microbroth dilution method. An outline of the steps:
as §1

The subject of assay [2] is Pseudomonas aeruginosa. In words: Antibacterial activity against Pseudomonas aeruginosa after 24 hrs by microbroth dilution method. An outline of the steps: as §1
A general note: Dilution methods test growth across graded concentrations, often in twofold steps.

The next assay deals with Klebsiella pneumoniae. In words: Antibacterial activity against Klebsiella pneumoniae after 24 hrs by microbroth dilution method. An outline of the steps:
as §1

Assay [3] concerns Escherichia coli. Put plainly: Antibacterial activity against Escherichia coli ATCC 25922 after 24 hrs by microbroth dilution method. The note with it: ATCC 25922, 24 h. Summed up: as §1
Assay [4] has as its system Staphylococcus aureus. Put plainly: Antibacterial activity against Staphylococcus aureus after 24 hrs by microbroth dilution method. Summed up:
as §1

Assay [5] concerns Staphylococcus aureus. In words: Antibacterial activity against Staphylococcus aureus ATCC 29213 after 24 hrs by microbroth dilution method. Conditions: ATCC 29213, 24 h. An outline of the steps: as §1
In assay [6] the test system is Escherichia coli. In words: Antibacterial activity against Escherichia coli after 24 hrs by microbroth dilution method. Summed up: as §1
The subject of assay [7] is Aspergillus fumigatus. Put plainly: Antifungal activity against Aspergillus fumigatus after 24 hrs by microbroth dilution method.
The test system of assay [8] is Pseudomonas aeruginosa. Put plainly: Antibacterial activity against Pseudomonas aeruginosa ATCC 27853 after 24 hrs by microbroth dilution method. Conditions: ATCC 27853, 24 h. An outline of the steps: as §1
For assay [9], the system named is Staphylococcus aureus. Put plainly: Antibacterial activity against methicillin resistant Staphylococcus aureus after 24 hrs by microbroth dilution method. Summed up:
as §1

The subject of a further assay is Acinetobacter baumannii. In words: Antibacterial activity against Acinetobacter baumannii after 24 hrs by microbroth dilution method. Summed up: as §1
For assay [10], the system named is Aspergillus fumigatus. Put plainly: Potency index, ratio of fluconazole MIC to compound MIC for antifungal activity against Aspergillus fumigatus.

One may read the MIC as the smallest concentration in the dilution series that meets the test's criterion for growth inhibition. Higher therefore signals weaker potency. Take `CCCCc1nc(Cl)c(C(Nc2ncccn2)P(=O)(OCC)OCC)n1CCC` (configuration not stated): the minimum inhibitory concentration (MIC) in the assay on Staphylococcus aureus [1] was determined as 64 µg/mL (≈ 144 µM); in the assay on Enterococcus faecalis it was 128 µg/mL (≈ 288 µM); in the assay on Pseudomonas aeruginosa [2], 128 µg/mL (≈ 288 µM); against Klebsiella pneumoniae it was 64 µg/mL (≈ 144 µM); against Escherichia coli [3], 128 µg/mL (≈ 288 µM); in the assay with Staphylococcus aureus [4] it was 256 µg/mL (≈ 577 µM). Moreover, the minimum inhibitory concentration (MIC) with Staphylococcus aureus [5] is 128 µg/mL (≈ 288 µM); with Escherichia coli [6], 256 µg/mL (≈ 577 µM); in the assay on Aspergillus fumigatus [7], over 16 µg/mL; against Pseudomonas aeruginosa [8] it was 128 µg/mL (≈ 288 µM); against Staphylococcus aureus [9] it was 8 µg/mL (≈ 18 µM); with Acinetobacter baumannii, 64 µg/mL (≈ 144 µM). In the assay with Aspergillus fumigatus [10], the Ratio is given as 16.

With `Cc1ccc(C(Nc2ncccn2)P(=O)(O)O)cc1` (configuration not stated), the MIC against Staphylococcus aureus [1] stood at 128 µg/mL (≈ 458 µM); in the assay on Enterococcus faecalis it was 256 µg/mL (≈ 917 µM); against Pseudomonas aeruginosa [2], 128 µg/mL (≈ 458 µM); against Klebsiella pneumoniae, 128 µg/mL (≈ 458 µM); in the assay with Escherichia coli [3], 256 µg/mL (≈ 917 µM); with Staphylococcus aureus [4] it was 256 µg/mL (≈ 917 µM). For the same compound, the MIC in the assay with Staphylococcus aureus [5] is 256 µg/mL (≈ 917 µM); in the assay with Escherichia coli [6] it was 128 µg/mL (≈ 458 µM); in the assay on Aspergillus fumigatus [7], over 16 µg/mL; in the assay with Pseudomonas aeruginosa [8], 256 µg/mL (≈ 917 µM); in the assay on Staphylococcus aureus [9], 256 µg/mL (≈ 917 µM); in the assay on Acinetobacter baumannii, 256 µg/mL (≈ 917 µM). Further, the Ratio in the assay on Aspergillus fumigatus [10] came to 16.

Consider `CCOP(=O)(OCC)C(Nc1ncccn1)c1cn(CC)c2ccccc12` (configuration not stated), for which the MIC came to 64 µg/mL (≈ 165 µM) in the assay with Staphylococcus aureus [1]; 128 µg/mL (≈ 330 µM) in the assay with Enterococcus faecalis; 256 µg/mL (≈ 659 µM) with Pseudomonas aeruginosa [2]; 64 µg/mL (≈ 165 µM) in the assay with Klebsiella pneumoniae; 256 µg/mL (≈ 659 µM) in the assay with Escherichia coli [3]; 64 µg/mL (≈ 165 µM) against Staphylococcus aureus [4]. Besides, the minimal inhibitory concentration (MIC) against Staphylococcus aureus [5] is 256 µg/mL (≈ 659 µM); in the assay on Escherichia coli [6], 256 µg/mL (≈ 659 µM); against Aspergillus fumigatus [7] it was over 16 µg/mL; with Pseudomonas aeruginosa [8] it was 128 µg/mL (≈ 330 µM); with Staphylococcus aureus [9], 4 µg/mL (≈ 10.3 µM); against Acinetobacter baumannii, 64 µg/mL (≈ 165 µM). For the same compound, the Ratio in the assay with Aspergillus fumigatus [10] was found to be 16.

With `O=P(O)(O)C(Nc1ncccn1)c1ccc(F)cc1` (configuration not stated), the MIC against Staphylococcus aureus [1] came to 128 µg/mL (≈ 452 µM); in the assay on Enterococcus faecalis, 256 µg/mL (≈ 904 µM); with Pseudomonas aeruginosa [2], 256 µg/mL (≈ 904 µM); in the assay with Klebsiella pneumoniae it was 256 µg/mL (≈ 904 µM); against Escherichia coli [3], 128 µg/mL (≈ 452 µM); against Staphylococcus aureus [4] it was 256 µg/mL (≈ 904 µM). Further, the minimal inhibitory concentration (MIC) in the assay with Staphylococcus aureus [5] was 256 µg/mL (≈ 904 µM); in the assay on Escherichia coli [6], 256 µg/mL (≈ 904 µM); against Aspergillus fumigatus [7] it was over 16 µg/mL; against Pseudomonas aeruginosa [8], 128 µg/mL (≈ 452 µM); with Staphylococcus aureus [9] it was 128 µg/mL (≈ 452 µM); against Acinetobacter baumannii it was 256 µg/mL (≈ 904 µM). Further, the Ratio in the assay with Aspergillus fumigatus [10] is reported as 16.

For `CCCCc1nc(Cl)c(C(Nc2ncccn2)P(=O)(OCC)OCC)n1CC` (configuration not stated), the minimum inhibitory concentration (MIC) is 128 µg/mL (≈ 298 µM) with Staphylococcus aureus [1]; 64 µg/mL (≈ 149 µM) in the assay on Enterococcus faecalis; 256 µg/mL (≈ 596 µM) against Pseudomonas aeruginosa [2]; 128 µg/mL (≈ 298 µM) in the assay on Klebsiella pneumoniae; 256 µg/mL (≈ 596 µM) against Escherichia coli [3]; 512 µg/mL (≈ 1190 µM) against Staphylococcus aureus [4]. In addition, the MIC against Staphylococcus aureus [5] is 256 µg/mL (≈ 596 µM); with Escherichia coli [6], 256 µg/mL (≈ 596 µM); in the assay on Aspergillus fumigatus [7] it was over 16 µg/mL; against Pseudomonas aeruginosa [8], 256 µg/mL (≈ 596 µM); in the assay with Staphylococcus aureus [9] it was 256 µg/mL (≈ 596 µM); with Acinetobacter baumannii, 256 µg/mL (≈ 596 µM). Also, the Ratio with Aspergillus fumigatus [10] turned out to be 16.

Take `CCOP(=O)(OCC)C(Nc1ncccn1)c1ccccc1Cl` (configuration not stated): the MIC with Staphylococcus aureus [1] came out at 128 µg/mL (≈ 360 µM); against Enterococcus faecalis, 128 µg/mL (≈ 360 µM); in the assay on Pseudomonas aeruginosa [2], 128 µg/mL (≈ 360 µM); with Klebsiella pneumoniae, 32 µg/mL (≈ 89.9 µM); in the assay on Escherichia coli [3] it was 64 µg/mL (≈ 180 µM); in the assay with Staphylococcus aureus [4], 128 µg/mL (≈ 360 µM). In addition, the MIC against Staphylococcus aureus [5] is 128 µg/mL (≈ 360 µM); with Escherichia coli [6] it was 256 µg/mL (≈ 720 µM); in the assay with Aspergillus fumigatus [7], over 16 µg/mL; against Pseudomonas aeruginosa [8], 128 µg/mL (≈ 360 µM); against Staphylococcus aureus [9] it was 8 µg/mL (≈ 22.5 µM); in the assay with Acinetobacter baumannii, 128 µg/mL (≈ 360 µM). Besides, the Ratio in the assay with Aspergillus fumigatus [10] was 16.

With `CCOP(=O)(OCC)C(Nc1ncccn1)c1c[nH]c2ccccc12` (configuration not stated), the minimum inhibitory concentration (MIC) amounted to 256 µg/mL (≈ 710 µM) with Staphylococcus aureus [1]; 256 µg/mL (≈ 710 µM) in the assay with Enterococcus faecalis; 256 µg/mL (≈ 710 µM) against Pseudomonas aeruginosa [2]; 64 µg/mL (≈ 178 µM) in the assay with Klebsiella pneumoniae; 256 µg/mL (≈ 710 µM) against Escherichia coli [3]; 256 µg/mL (≈ 710 µM) against Staphylococcus aureus [4]. Also, the minimum inhibitory concentration (MIC) against Staphylococcus aureus [5] was 128 µg/mL (≈ 355 µM); with Escherichia coli [6] it was 256 µg/mL (≈ 710 µM); against Aspergillus fumigatus [7], over 16 µg/mL; with Pseudomonas aeruginosa [8] it was 256 µg/mL (≈ 710 µM); with Staphylococcus aureus [9], 4 µg/mL (≈ 11.1 µM); in the assay on Acinetobacter baumannii, 128 µg/mL (≈ 355 µM). Moreover, the Ratio with Aspergillus fumigatus [10] came out at 16.

With `OC(Cn1cncn1)(Cn1cncn1)c1ccc(F)cc1F` [FLUCONAZOLE], in the assay with Aspergillus fumigatus [7], the minimum inhibitory concentration (MIC) is over 16 µg/mL.
